Most compounds without a hit are left out; they make up all but 3.9% or so of the library.
ANO1 block: inhibitors of mouse TMEM16A calcium-activated chloride channel. Q8BHY3. HEK293 TMEM16A/YFP iodide influx fluorescence, ionomycin. normalized B-score (activity score, 25-100; higher = stronger inhibition) at 10 µM. hit rate 1.2% among 310,000. AID 588511;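 active means ratio plate-corrected score three or more library SD toward inhibition, starting fluorescence score within five deviations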;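 further: score derived from kinetic fluorescence span divided by baseline fluorescence per well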
TMEM16A act: mouse TMEM16A channel activation, primary screen. Q8BHY3. HEK293 TMEM16A/YFP-H148Q/I152L, iodide quench fluorescence; stronger effect = lower value. B-score at 10 µM. hit rate 0.3% among 340,000. AID 623877;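 active means fluorescence-ratio B-score plate-corrected deviation score at least 3 library SD below zero, with starting fluorescence score within 5 deviations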;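 further: channel opened by trigger with iodide after compound preincubation; score built on the fluorescence ratio of max minus min over baseline; more negative score means more quench and so TMEM16A activation or potentiation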
CRFBP-R2 block: blocks CRF-induced signaling of the CRF-BP/CRF-R2 complex; AID 588475; inhibition, % at 11.8 µM; hit rate 0.59% among 350,000; HEK293 CRF-R2/CRF-BP, CRF-induced calcium fluorescence;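 active means inhibition of the ligand-induced calcium signal above about 50% at the single tested concentration, limit read from the data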
TAAR1 antag: antagonists of human TAAR1 | CHO RD-HGA16 TAAR1, Fluo-8 calcium fluorescence, antagonist | AID 624466 | inhibition, % at 3 µM | hit rate 1.5% among 360,000 | Q96RJ0;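 active means inhibition above a per-plate cutoff, the mean inhibition of test compounds on that plate plus 3 SD, cut at about 49% in these data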
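Test system: hTAAR1-expressing CHO RD-HGA16 cells, Gα16-coupled; Probe or stimulus: EC80 β-phenethylamine stimulus; Compound dosing: single nominal final test compound concentration of 3 µM; Timing: 140 s kinetic read after compound, 140 s after agonist; Signal: Fluo-8 calcium-sensitive fluorescence; Measure: % inhibition of agonist calcium response; Controls: DMSO and EC80 PEA controls.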
CRFR2-BP ag: agonists of human CRF-binding protein/CRF-R2 receptor complex. activation, % at 13.2 µM. HEK293 CRF-R2/CRF-BP, calcium dye fluorescence (FLIPR); percent of saturating CRF peptide response. hit rate 0.46% among 350,000;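 active means activation of at least 50%, plus an integration ratio under a set limit after plate pattern correction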
TAAR1 agonist: human TAAR1 agonism; hit rate 0.99% among 360,000; CHO RD-HGA16 TAAR1, Fluo-8 calcium fluorescence; vehicle wells 0%, saturating PEA agonist 100%; Q96RJ0; activation, % at 3 µM;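 active means activation above the mean activation of all test compounds in the run plus 3 SD, cut at about 38% in these data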
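Test system: RD-HGA16 (CHO) cells co-expressing Gα16 and hTAAR1; dosing: one-point dosing at 3 µM (nominal); timing: 17-24 h seeding, 75 min 37 °C dye, 30 min RT; signal: kinetic Fluo-8 calcium fluorescence; read-out basis: % activation relative to PEA EC100 response; controls: DMSO and PEA EC100; replicates: n 1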
TMEM16A reconf: TMEM16A (mouse) chloride channel inhibition, re-confirmation. shares compounds with ANO1 block. hit rate 39% among 2,300. inhibition, % at 10 µM. AID 652189. HEK293 TMEM16A/YFP-H148Q, iodide quench fluorescence; ionomycin added to raise cell calcium;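 active means mean duplicate percent inhibition, scaled so buffer wells are 0 and the reference blocker 100, over three buffer SD above buffer mean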
TMEM16A Ca cntr: calcium mobilization counter-screen hit for TMEM16A inhibitor series | shares compounds with ANO1 block | TMEM16A/YFP HEK293, Fluo4 calcium mobilization | calcium response (% of ionomycin), % at 10 µM | hit rate 2% among 2,300;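 active means duplicate-averaged calcium signal over 20% of the ionomycin maximum, relative to buffer baseline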;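 further: each well's signal is peak minus trough fluorescence divided by its pre-addition baseline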
YFP-HEK293 quench: acts in parental YFP-HEK293 cells lacking TMEM16A, counter-screen; shares compounds with ANO1 block; iodide YFP quench, ionomycin; YFP ratio F(max-min)/F0 at 10 µM; 2,300 tested, under 10 active; AID 652233;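 active means yellow fluorescent protein signal ratio exceeding the buffer control mean by over 5 SD of those controls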;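 further: ratio is mean of duplicate wells from kinetic YFP trace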
ClC-1 rat inh: blocks the rat ClC-1 voltage-dependent chloride channel; shares compounds with ANO1 block; CHO ClC-1-YFP, iodide influx fluorescence quench; iodide control reads 0, buffer control 100; ratio percent, % at 10 µM; 2,300 tested, under 10 active; AID 652236;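 active means duplicate-mean ratio percent above the mean of iodide-only control wells, which defines zero, plus 5 of their SD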;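 further: higher percent means stronger block of ClC-1 iodide influx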
Each line names hits and unclear results; the compound was inactive in the other large screens (follow-up assays come after a bar, where shown).

CC(C)c1cc(C(=O)N2CCCC(CCC(=O)N3CCN(c4ccccn4)CC3)C2)no1 (stereo not given)	ANO1 block 25 | TMEM16A reconf inactive | TMEM16A Ca cntr inactive | YFP-HEK293 quench inactive | ClC-1 rat inh inactive
CSc1ccc(S(=O)(=O)N2CCC(C(=O)NCCN3CCOCC3)CC2)cc1	none
COc1ccccc1NC(=O)Cc1ccc(-c2ccccc2)cc1	ANO1 block 25 | TMEM16A reconf inactive | TMEM16A Ca cntr inactive | YFP-HEK293 quench inactive | ClC-1 rat inh inactive
Cc1ccc(-n2c(SCC(N)=O)nc3c(c2=O)C2(CCCC2)Cc2ccccc2-3)cc1	ANO1 block 25 | TMEM16A reconf 39.0% | TMEM16A Ca cntr inactive | YFP-HEK293 quench inactive | ClC-1 rat inh inactive
CCOC(=O)C1CCN(C(=O)c2ccc(C)c(S(=O)(=O)N3CCCC3)c2)CC1	none
CCCCN(C)C(=O)c1nc2ccccn2c1CN1CCSCC1	none
COc1ccc(CCNC(=O)CCN2C(=O)c3cccc4cccc(c34)C2=O)cc1OC	none
Cc1ccc(S(=O)(=O)N(C)c2ccc(OCC(=O)Nc3nc4ccccc4s3)cc2)cc1	none | TMEM16A reconf inactive | TMEM16A Ca cntr inactive | YFP-HEK293 quench inactive | ClC-1 rat inh inactive
COc1ccccc1NC(=O)c1ccc(C(=O)c2ccccc2)o1	ANO1 block 100 | TMEM16A reconf 19% | TMEM16A Ca cntr inactive | YFP-HEK293 quench inactive | ClC-1 rat inh inactive
COc1ccccc1CC(=O)N(Cc1ccccc1)c1cccc(C)c1	ANO1 block 100 | TMEM16A reconf inactive | TMEM16A Ca cntr inactive | YFP-HEK293 quench inactive | ClC-1 rat inh inactive
COCC(=O)NCCSc1c(C)[nH]c2ccccc12	ANO1 block 100 | TMEM16A reconf inactive | TMEM16A Ca cntr inactive | YFP-HEK293 quench inactive | ClC-1 rat inh inactive
Cc1ccc(NC(=O)CN(C)C(=O)C(Sc2ccccc2)c2ccccc2)cc1 (stereo not given)	none (no result: ANO1 block)
Cc1ccc(-c2csc(NC(=O)c3cccc(C)c3)c2C(=O)O)cc1	none
CC(OC(=O)C1=COCCO1)C(=O)NC1CCCC(C)C1C (stereo not given)	none (no result: ANO1 block, TMEM16A act)
Cc1ccccc1-c1cc(-c2ccccc2O)n[nH]1	ANO1 block 25 | TMEM16A reconf inactive | TMEM16A Ca cntr inactive | YFP-HEK293 quench inactive | ClC-1 rat inh inactive
CCOC(=O)c1nnn(-c2nonc2-n2cccc2)c1CN1CCCCC1	ANO1 block 100, TMEM16A act -6.9 | TMEM16A reconf inactive | TMEM16A Ca cntr inactive | YFP-HEK293 quench inactive | ClC-1 rat inh inactive
COc1cc(C2C(C#N)=C(N)Oc3cc(O)ccc32)cc2c1OCO2 (stereo not given)	none
Cc1ccc(COc2ccccc2C(=S)N2CCCC2)cc1	ANO1 block 25 | TMEM16A reconf inactive | TMEM16A Ca cntr inactive | YFP-HEK293 quench inactive | ClC-1 rat inh inactive
O=C(Nc1ccc2oc(-c3ccccc3F)nc2c1)c1ccc2c(c1)OCCO2	ANO1 block 100 | TMEM16A reconf 17.0% | TMEM16A Ca cntr inactive | YFP-HEK293 quench inactive | ClC-1 rat inh inactive
CC(C)[N+]1=C2C=CC=CC=C2SC12C([N+](=O)[O-])=CC(=[N+]([O-])[O-])C=C2[N+](=O)[O-] (stereo not given)	none
Cc1ccc(C(=O)C(C)OC(=O)Cn2cnc3c2c(=O)n(C)c(=O)n3C)cc1 (stereo not given)	none
CCn1cc(C(=O)NCCC(=O)NC(C)C)c(=O)c2cc3c(cc21)OCO3	none
Cc1ccccc1OCC(=O)Nc1ccc(S(=O)(=O)N2CCCC2)cc1	none
